KCNQ1 inh = human KCNQ1 channel inhibition; CHO-K1 KCNQ1, FluxOR thallium flux fluorescence; hits give high values; B-score at 10 µM; 310,000 compounds, 1.3% hits; P51787;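 active = compounds whose thallium flux B-score, printed positive for inhibition, exceeds three library SD while starting fluorescence stays within three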;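 note: channel opened by potassium depolarization with thallium stimulus after 20 min compound exposure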
Target sequence (P51787 whole entry, looked up): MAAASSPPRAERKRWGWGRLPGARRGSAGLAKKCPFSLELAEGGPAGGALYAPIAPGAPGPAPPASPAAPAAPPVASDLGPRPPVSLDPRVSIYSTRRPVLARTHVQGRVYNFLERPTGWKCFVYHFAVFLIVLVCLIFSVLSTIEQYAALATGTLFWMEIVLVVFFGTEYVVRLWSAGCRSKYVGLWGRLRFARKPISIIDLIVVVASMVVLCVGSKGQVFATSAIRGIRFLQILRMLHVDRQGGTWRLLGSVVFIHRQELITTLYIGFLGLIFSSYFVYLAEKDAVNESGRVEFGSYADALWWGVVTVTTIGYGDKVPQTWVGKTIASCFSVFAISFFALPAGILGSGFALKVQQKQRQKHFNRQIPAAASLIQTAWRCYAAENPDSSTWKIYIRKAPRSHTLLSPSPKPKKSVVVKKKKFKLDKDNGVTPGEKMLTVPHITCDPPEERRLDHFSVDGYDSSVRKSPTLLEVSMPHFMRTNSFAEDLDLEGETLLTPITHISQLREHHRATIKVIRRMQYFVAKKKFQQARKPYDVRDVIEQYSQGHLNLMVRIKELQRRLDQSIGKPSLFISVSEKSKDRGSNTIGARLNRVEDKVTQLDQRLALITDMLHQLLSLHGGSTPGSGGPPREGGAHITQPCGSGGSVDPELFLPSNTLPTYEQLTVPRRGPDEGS
KCNK3 block = human KCNK3 channel inhibition, primary screen. O14649. CHO-KCNK3 thallium flux, FluxOR fluorescence; hits give low values. B-score at 10 µM. 340,000 compounds, 0.84% hits;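 active = B-score under library mean minus 4 SD, starting fluorescence ratio at most library mean plus 5 SD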;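 note: more negative B-score means stronger inhibition of thallium flux through KCNK3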
hERG protect = shields human hERG channel from block by proarrhythmic agents | activation (rescue from dofetilide block), less the hit threshold, % at 10 µM | CHO-hERG, FluxOR thallium flux, dofetilide IC70 present | 310,000 compounds, 0.51% hits;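 active = activation above the mean of controls blocked by dofetilide plus 5 SD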;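 note: thallium influx through hERG after potassium depolarization seen as dye fluorescence rise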
KCNQ1 act = potentiates or activates the human KCNQ1 potassium channel | P51787 | CHO-K1 KCNQ1, thallium flux FluxOR fluorescence; hits give high values | B-score at 10 µM | 310,000 compounds, 0.35% hits | AID 2648;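 active = fluorescence ratio B-score, a plate-corrected score, at least three library SD, with initial intensity B-score within 5 SD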
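Assay system: stable KCNQ1 CHO-K1 line; medium: assay buffer, equal DMSO in all wells; timing: 90 min dye loading and 20 min compound exposure, both at room temperature; technique: kinetic FluxOR thallium fluorescence, 10-s 1-Hz baseline, 110-s post-stimulus read; read-out basis: B score of baseline-normalized fluorescence ratio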
KCNK9 block = human KCNK9 channel inhibition. HEK293 KCNK9, FluxOR thallium flux fluorescence; hits give low values. B-score at 10 µM. 310,000 compounds, 1.2% hits;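 active = ratio B-score over 3 SD below the library mean, with starting fluorescence within 5 SD of its mean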;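 note: negative B-score means less thallium flux so channel inhibition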
KCNK9 inh conf = confirmation of human KCNK9 potassium channel inhibitors; shares compounds with KCNK9 block; HEK293 KCNK9 cells, FluxOR thallium flux fluorescence; inhibition, % at 10 µM; AID 492992; 4,900 compounds, 43% hits;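 active = thallium signal inhibited by more than 5 SD of the compound-free buffer control wells, on both duplicate plates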;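 note: 0% = assay buffer control wells without compound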
Kir2-1 spec = selectivity of KCNK9 modulators against mouse Kir2.1 | shares compounds with KCNK9 block | AID 492993 | inhibition, % at 10 µM | Kir2.1 cells, FluxOR thallium flux fluorescence | 4,900 compounds, 4% hits;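 active = thallium signal drop more than 5 SD beyond the mean of the no-compound control wells, seen in both duplicate plates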;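 note: signal is fluorescence rise after thallium addition divided by baseline fluorescence; plate controls were assay buffer only for no effect and full block by chlorpromazine control for full effect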
KCNK9 uninduced = second check of KCNK9 modulator effects in non-induced HEK293 cells; FluxOR thallium flux; inhibition, % at 10 µM; AID 492997; shares compounds with KCNK9 block; 4,900 compounds, 40% hits;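 active = thallium signal drop beyond 5 SD of the untreated control mean, on both duplicate plates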;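 note: plate controls were buffer only IC0 wells for no effect and SID17386958 at its maximal inhibitory level for full effect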
* = called active by the depositor; i = inactive; / = not tested or not shown. Hits are enriched below; roughly 3.1% of the tested compounds scored in any of these assays.

SMILES	KCNQ1 inh	KCNK3 block	hERG protect	KCNQ1 act	KCNK9 block	KCNK9 inh conf	Kir2-1 spec	KCNK9 uninduced
CCOC(=O)[C@@H]1[C@H]2COc3ccccc3[C@H]2N2C(=O)N(c3cccc(C)c3)C(=O)[C@]12C	/	i	/	/	/	/	/	/
CN(C)CCCNc1oc(-c2ccccc2Cl)nc1S(=O)(=O)c1ccccc1	/	i	/	/	/	/	/	/
CCOc1cc(C)c(C(C)C)cc1S(=O)(=O)n1cnc(C)c1	i	i	-6	i	i	i	i	i
CN(c1ccc(C(=O)NCCSCc2ccccc2)cc1)S(=O)(=O)c1ccccc1	i	i	-5	i	i	i	i	i
CSc1ccc(C(=O)C2CCCN(C(=O)c3cccc(N4CCOCC4)c3)C2)cc1 (stereo not given)	i	i	-16	i	i	i	i	i
CSc1ccccc1NC(=O)CN(C)C(=O)c1ccc2c(c1)OCCO2	i	i	-7	i	i	/	/	/
Cc1ccc(C)c(OCCC(=O)OCC(=O)NC2CCCC2)c1	i	i	-10	i	i	/	/	/
Cc1ccc(CN2CCc3c(OCc4ccc(F)cc4)cccc3C2=O)cc1	i	i	-11	i	-13*	71%*	i	42%*
O=C(CSc1ncnc2sc3c(c12)CCCC3)N1CCC(c2noc3ccc(F)cc23)CC1	i	i	-22	i	i	i	i	i
Cc1cc(C(=O)OC(C)C(=O)N2CCc3ccccc32)ccc1[N+](=O)[O-] (stereo not given)	i	i	-11	i	i	i	i	i
Cc1cc(C(=O)N2CCCC(C(=O)c3cc(F)ccc3F)C2)c(C)o1 (stereo not given)	i	i	-17	i	i	/	/	/
COc1ccc(CCNC(=O)COC(=O)CSc2ccc(C(N)=O)cc2[N+](=O)[O-])cc1OC	/	i	/	/	/	/	/	/
CS(=O)(=O)c1ccc(Cl)c(NC(=O)COC(=O)CCN2C(=O)C3CC=CCC3C2=O)c1 (stereo not given)	/	i	/	/	/	/	/	/
NS(=O)(=O)c1ccc(NCc2cc(Cl)ccc2OCc2ccc(F)cc2)cc1	i	i	-7	i	-13*	50%*	i	42%*
COC(=O)c1ccc(Oc2nc(C)cc(Oc3ccccc3)n2)cc1	i	i	-11	i	i	i	i	i
Cc1cccc(-c2noc(CN(C(=O)c3ccc4c(c3)OCO4)C(C)C)n2)c1	i	i	-6	i	i	/	/	/
N#Cc1nc(Cc2cccc3ccccc23)oc1NCc1ccco1	i	i	-11	i	-11*	40%*	i	38%*
N/C(Cc1ccccc1)=N\OC(=O)c1cccc2ccccc12	i	i	-5	i	-11*	i	i	i
CC1CCN(C(=O)/C=C/c2ccc(C(C)(C)C)cc2)CC1	i	i	-15	i	-9*	62%*	i	50%*
Cc1ccccc1C(=O)Nc1sc(C)c(C)c1C(=O)c1ccccc1	8*	i	-20	i	i	i	i	i
Cc1ccccc1Nc1nnc(SCc2cc([N+](=O)[O-])cc3c2OCOC3)s1	i	i	-8	i	-8.9*	i	i	i
N=c1nc2n(cc1F)C1OC(CO)C(O)C1O2 (stereo not given)	/	i	/	/	/	/	/	/
Cc1nc(S/C(=C/c2ccc(-c3cc(Cl)ccc3C)o2)C(=O)O)n[nH]1	8*	i	-10	i	i	i	i	36%*
CCOC(=O)c1ccccc1NC(=O)c1cn(-c2ccc(OC)cc2)c(=O)c2ccccc12	i	i	-6	i	-9.3*	26%*	i	i
Cc1ccc(/C=C/C2=NN(Cc3ccccc3)C(=O)CC2)cc1	i	i	-10	i	i	/	/	/
SMILES	KCNQ1 inh	KCNK3 block	hERG protect	KCNQ1 act	KCNK9 block	KCNK9 inh conf	Kir2-1 spec	KCNK9 uninduced
O=C(c1cccc(S(=O)(=O)N2CCc3ccccc32)c1)N1CCN(c2ccccn2)CC1	i	i	-24	i	-10*	36%*	i	i
O=C(NNc1ccccc1)Nc1cc(Cl)ccc1Cl	/	i	/	/	/	/	/	/
O=C(COC(=O)c1cc(-c2ccccc2)nc2ccccc12)Nc1ccc2c(c1)OCO2	i	i	-6	i	i	/	/	/
O=C(CCCSc1ccccc1)Nc1ccc(Cl)c(S(=O)(=O)N2CCOCC2)c1	/	i	/	/	/	/	/	/
COC(=O)c1ccccc1NC(=O)CN1CCN(c2ccccn2)CC1	i	i	-3	i	i	/	/	/
COc1cccc(/C=C2\SC(=S)N(C(Cc3ccccc3)C(=O)O)C2=O)c1 (stereo not given)	i	i	-11	i	i	i	i	i
Cc1oc(-c2cccc(C(F)(F)F)c2)nc1CN1CCN(c2ccccn2)CC1	i	i	-18	i	i	i	i	i
O=c1oc2ccccc2c(Nc2cccc3cccnc23)c1[N+](=O)[O-]	i	i	-3	i	i	/	/	/
CNC[C@H](CC1CCCCC1)NC[C@H](Cc1ccccc1)NCCC12CC3CC(CC(C3)C1)C2	i	i	-3	i	-10*	62%*	80%*	26%*
O=C(COC(=O)C1CC(O)CN1C(=O)Oc1ccccc1)c1ccc(Br)cc1 (stereo not given)	i	i	-4	i	i	/	/	/
COc1ccc2[nH]c3c(c2c1)CCN1C(=O)C(CC(=O)NCCCn2ccnc2)C[C@H](C(=O)N2CCCCC2)[C@@]31C (stereo not given in full)	/	i	/	/	/	/	/	/
CC(C)(C)C(CCl)C(=O)NN=C(c1ccccc1)c1ccccc1 (stereo not given)	/	i	/	/	/	/	/	/
CCOCCCNCc1cn(-c2ccc(F)cc2F)nc1-c1ccccc1C	i	i	-14	i	i	/	/	/
CCOC(=O)C1=C(C)N(c2ccccc2)C(=O)/C1=C\c1ccco1	i	i	-10	i	i	/	/	/
CN(C(=O)COC(=O)CCc1c[nH]c2ccccc12)C(c1ccccc1)c1ccccc1	i	i	-12	i	-9.5*	44%*	i	28%*
COc1cc(OC)cc(-c2nnc(NC(=O)CCS(=O)(=O)c3ccc(F)cc3)o2)c1	i	i	-13	i	i	/	/	/

Screening results (PubChem)
